How the values were obtained:
[1] = target: 5-hydroxytryptamine receptor 2A (Homo sapiens, UniProt P28223); test: Binding affinity towards human 5-hydroxytryptamine 2A receptor expressed in HEK 293 cells using [3H]ketanserin as radioligand; format: cell-based, HEK293
How it was run: (§1)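 Radioligand binding on human cloned receptors stably expressed in HEK 293 cells; 5-HT2A labelled with [3H]ketanserin, 5-HT2B with [3H]-5-HT. Values are means of at least two determinations, each within 0.2 log unit of the mean.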

[2] = target: T1, 5-hydroxytryptamine receptor 2C (Homo sapiens, UniProt P28335); test: Binding affinity towards cloned human 5-hydroxytryptamine 2C receptor expressed in HEK 293 cells using [3H]mesulergine as radioligand; format: cell-based, HEK293
T1 sequence (P28335 whole entry): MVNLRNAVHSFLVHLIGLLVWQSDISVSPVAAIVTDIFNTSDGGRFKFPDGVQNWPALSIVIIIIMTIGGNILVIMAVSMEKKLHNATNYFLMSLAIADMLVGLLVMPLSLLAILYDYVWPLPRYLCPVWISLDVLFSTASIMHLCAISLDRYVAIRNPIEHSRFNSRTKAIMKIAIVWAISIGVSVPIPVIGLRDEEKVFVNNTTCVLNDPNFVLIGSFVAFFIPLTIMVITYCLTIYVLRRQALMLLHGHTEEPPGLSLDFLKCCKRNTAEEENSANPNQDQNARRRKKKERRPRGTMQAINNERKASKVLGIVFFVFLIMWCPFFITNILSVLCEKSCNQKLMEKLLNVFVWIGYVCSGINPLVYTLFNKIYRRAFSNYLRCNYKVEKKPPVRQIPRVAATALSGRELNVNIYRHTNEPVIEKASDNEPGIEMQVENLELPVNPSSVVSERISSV

Rattus norvegicus [3] = test: Percentage change punished lever presses from mean score on 6-8 rats(P<0.001) at 0.2 mg/kg po1h pretest; format: functional
Rattus norvegicus [4] = test: Percentage change punished lever presses from mean score on 6-8 rats(P<0.001) at 0.5 mg/kg po1h pretest; format: functional
Rattus norvegicus [5] = test: Percentage change punished lever presses from mean score on 6-8 rats(P<0.001) at 10 mg/kg po1h pretest; format: functional
Rattus norvegicus [6] = test: Percentage change punished lever presses from mean score on 6-8 rats(P<0.001) at 1 mg/kg po1h pretest; format: functional
Rattus norvegicus [7] = test: Percentage change punished lever presses from mean score on 6-8 rats(P<0.001) at 20 mg/kg po1h pretest; format: functional
Rattus norvegicus [8] = test: Percentage change punished lever presses from mean score on 6-8 rats(P<0.001) at 2 mg/kg po1h pretest; format: functional
Rattus norvegicus [9] = test: Percentage change punished lever presses from mean score on 6-8 rats(P<0.001) at 5 mg/kg po1h pretest; format: functional
Rattus norvegicus [10] = test: Percentage change unpunished lever presses from mean score on 6-8 rats at 0.2 mg/kg po1h pretest; format: functional
Rattus norvegicus [11] = test: Percentage change unpunished lever presses from mean score on 6-8 rats at 0.5 mg/kg po1h pretest; format: functional
Rattus norvegicus [12] = test: Percentage change unpunished lever presses from mean score on 6-8 rats at 10 mg/kg po1h pretest; format: functional
Rattus norvegicus [13] = test: Percentage change unpunished lever presses from mean score on 6-8 rats at 1 mg/kg po1h pretest; format: functional
Rattus norvegicus [14] = test: Percentage change unpunished lever presses from mean score on 6-8 rats at 20 mg/kg po1h pretest; format: functional
Rattus norvegicus [15] = test: Percentage change unpunished lever presses from mean score on 6-8 rats at 2 mg/kg po1h pretest; format: functional
Rattus norvegicus [16] = organism: Rattus norvegicus; test: The dose required to reverse […]- induced hypolocomotion in rat by 50 %; format: functional; conditions: ip, 0.5 h, read-out: ID50 (the source's name)
Rattus norvegicus [17] = test: Percentage change unpunished lever presses from mean score on 6-8 rats(P<0.05) at 0.1 mg/kg po1h pretest; format: functional
Rattus norvegicus [18] = test: Percentage change unpunished lever presses from mean score on 6-8 rats(P<0.01) at 5 mg/kg po1h pretest
Rattus norvegicus [19] = test: Percentage change punished lever presses from mean score on 6-8 rats at 0.5 mg/kg po1h pretest; format: functional
Rattus norvegicus [20] = test: Percentage change punished lever presses from mean score on 6-8 rats(P<0.01) at 5 mg/kg po1h pretest; format: functional
Rattus norvegicus [21] = test: Percentage change unpunished lever presses from mean score on 6-8 rats at 5 mg/kg po1h pretest; format: functional
Rattus norvegicus [22] = test: Percentage change unpunished lever presses from mean score on 6-8 ratsP<0.01) at 1 mg/kg po1h pretest; format: functional
Rattus norvegicus [23] = test: Percentage change unpunished lever presses from mean score on 6-8 ratsP<0.05)at 2 mg/kg po1h pretest; format: functional
[24] = target: 5-hydroxytryptamine receptor 2B (Homo sapiens, UniProt P41595); test: Binding affinity towards cloned human 5-hydroxytryptamine 2B receptor expressed in HEK 293 cells using [3H]5-HT as radioligand; format: cell-based, HEK293; how it was run: as §1
Rattus norvegicus [25] = test: Percentage change punished lever presses from mean score on 6-8 rats at 0.2 mg/kg po1h pretest; format: functional
Rattus norvegicus [26] = test: Percentage change punished lever presses from mean score on 6-8 ratsP<0.001) at 10 mg/kg po1h pretest; format: functional
Rattus norvegicus [27] = test: Percentage change punished lever presses from mean score on 6-8 ratsP<0.001) at 20 mg/kg po1h pretest; format: functional
Rattus norvegicus [28] = test: Percentage change punished lever presses from mean score on 6-8 ratsP<0.001) at 2 mg/kg po1h pretest; format: functional
Rattus norvegicus [29] = test: Percentage change punished lever presses from mean score on 6-8 ratsP<0.001) at 5 mg/kg po1h pretest; format: functional
Rattus norvegicus [30] = test: Percentage change unpunished lever presses from mean score on 6-8 rats(P<0.01) at 20 mg/kg po1h pretest; format: functional
Rattus norvegicus [31] = test: Percentage change unpunished lever presses from mean score on 6-8 rats(P<0.05) at 2 mg/kg po1h pretest; format: functional
Rattus norvegicus [32] = test: Percentage change punished lever presses from mean score on 6-8 rats at 5 mg/kg po1h pretest; format: functional
How it was run: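 Geller–Seifter conflict test in trained rats, groups of 6–8, oral dosing. Lever pressing for food reward on a multiple schedule: five 3-min VI30 components alternating with five 3-min light-signalled FR5 components, where reward came with footshock (15 ms pulses at 200 ms intervals for 1 s). Punished presses compared with each of 2 preceding vehicle-treated test days by two-way ANOVA of square-root-transformed data.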

5-hydroxytryptamine receptor 2B, sequence (P41595 whole entry): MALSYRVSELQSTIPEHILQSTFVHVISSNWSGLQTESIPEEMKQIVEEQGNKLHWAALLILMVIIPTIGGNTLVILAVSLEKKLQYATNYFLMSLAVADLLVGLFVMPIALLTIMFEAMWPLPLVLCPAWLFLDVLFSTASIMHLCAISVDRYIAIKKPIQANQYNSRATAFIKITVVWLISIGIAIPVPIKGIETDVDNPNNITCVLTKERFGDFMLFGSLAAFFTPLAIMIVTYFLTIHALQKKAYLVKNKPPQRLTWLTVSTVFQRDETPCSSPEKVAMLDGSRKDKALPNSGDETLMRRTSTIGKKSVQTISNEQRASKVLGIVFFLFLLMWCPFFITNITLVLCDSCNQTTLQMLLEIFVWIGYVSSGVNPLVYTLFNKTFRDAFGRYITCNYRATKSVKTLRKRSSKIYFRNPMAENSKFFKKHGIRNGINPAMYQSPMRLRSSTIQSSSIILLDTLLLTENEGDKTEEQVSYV
5-hydroxytryptamine receptor 2A, sequence (P28223 whole entry): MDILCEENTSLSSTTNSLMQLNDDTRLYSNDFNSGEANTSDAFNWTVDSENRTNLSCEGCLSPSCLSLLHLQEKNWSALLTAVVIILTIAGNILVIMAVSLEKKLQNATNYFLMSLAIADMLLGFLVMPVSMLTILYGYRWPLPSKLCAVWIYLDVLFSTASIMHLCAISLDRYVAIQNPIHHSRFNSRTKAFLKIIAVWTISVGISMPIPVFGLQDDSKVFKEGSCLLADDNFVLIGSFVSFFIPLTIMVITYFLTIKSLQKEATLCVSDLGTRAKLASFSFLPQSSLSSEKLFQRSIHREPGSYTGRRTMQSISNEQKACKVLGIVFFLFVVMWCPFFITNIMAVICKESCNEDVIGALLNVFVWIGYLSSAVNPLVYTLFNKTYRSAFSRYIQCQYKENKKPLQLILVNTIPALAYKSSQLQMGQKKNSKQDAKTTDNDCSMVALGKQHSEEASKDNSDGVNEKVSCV

## COc1cc2c(cc1C(F)(F)F)N(C(=O)Nc1cccnc1)CC2
[1]
  Ki: 1000 nM
[2]
  Ki: 10 nM
Rattus norvegicus [3]
  Change: 26%
Rattus norvegicus [4]
  Change: 36%
Rattus norvegicus [5]
  Change: 63%
Rattus norvegicus [6]
  Change: 28%
Rattus norvegicus [7]
  Change: 62%
Rattus norvegicus [8]
  Change: 34%
Rattus norvegicus [9]
  Change: 37%
Rattus norvegicus [10]
  Change: 2%
Rattus norvegicus [11]
  Change: 2%
Rattus norvegicus [12]
  Change: 0%
Rattus norvegicus [13]
  Change: -2%
Rattus norvegicus [14]
  Change: -1%
Rattus norvegicus [15]
  Change: 3%
Rattus norvegicus [16]
  ED50: 0.8 mg/kg
Rattus norvegicus [17]
  Change: 8%
Rattus norvegicus [18]
  Change: 8%

## CSc1cc2c(cc1C(F)(F)F)N(C(=O)Nc1cccnc1)CC2
Rattus norvegicus [19]
  Change: 6%
Rattus norvegicus [5]
  Change: 46%
Rattus norvegicus [6]
  Change: 30%
Rattus norvegicus [7]
  Change: 76%
Rattus norvegicus [8]
  Change: 36%
Rattus norvegicus [20]
  Change: 38%
Rattus norvegicus [11]
  Change: 3%
Rattus norvegicus [12]
  Change: -2%
Rattus norvegicus [14]
  Change: 0%
Rattus norvegicus [21]
  Change: 2%
Rattus norvegicus [22]
  Change: 10%
Rattus norvegicus [23]
  Change: 4%
Rattus norvegicus [16]
  ED50: 1.2 mg/kg

## CSc1cc2c(cc1I)N(C(=O)Nc1cccnc1)CC2
[1]
  Ki: 501 nM
[2]
  Ki: 2 nM
Rattus norvegicus [16]
  ED50: 3.2 mg/kg

## CCSc1cc2c(cc1C(F)(F)F)N(C(=O)Nc1cccnc1)CC2
[1]
  Ki: 3160 nM
[2]
  Ki: 3.16 nM
Rattus norvegicus [16]
  ED50: 4.4 mg/kg
[24]
  Ki: 10 nM

## O=C(Nc1cccnc1)N1CCc2cc(Cl)ccc21
[1]
  Ki: 2510 nM
[2]
  Ki: 79.4 nM

## CSc1cc2c(cc1OC(F)(F)F)N(C(=O)Nc1cccnc1)CC2
[1]
  Ki: 3160 nM
[2]
  Ki: 25.1 nM

## CC(C)(C)c1cc2c(cc1Cl)N(C(=O)Nc1cccnc1)CC2
[1]
  Ki: 631 nM
[2]
  Ki: 20 nM
[24]
  Ki: 158 nM

## O=C(Nc1cccnc1)N1CCc2ccc(Cl)cc21
[1]
  Ki: 794 nM
[2]
  Ki: 50.1 nM

## COC(=O)c1cc2c(cc1Cl)N(C(=O)Nc1cccnc1)CC2
[1]
  Ki: 6310 nM
[2]
  Ki: 31.6 nM
Rattus norvegicus [16]
  ED50: 16 mg/kg

## CC(C)Oc1cc2c(cc1Cl)N(C(=O)Nc1cccnc1)CC2
[1]
  Ki: > 6310 nM
[2]
  Ki: 15.8 nM
Rattus norvegicus [16]
  ED50: 4 mg/kg

## CC(C)Sc1cc2c(cc1C(F)(F)F)N(C(=O)Nc1cccnc1)CC2
[1]
  Ki: 5010 nM
[2]
  Ki: 31.6 nM

## O=C(Nc1cccnc1)N1CCc2ccc(Cl)c(Cl)c21
[1]
  Ki: 5010 nM
[2]
  Ki: 794 nM

## CC(C)Oc1cc2c(cc1C(F)(F)F)N(C(=O)Nc1cccnc1)CC2
[1]
  Ki: 1580 nM
[2]
  Ki: 3.16 nM
Rattus norvegicus [16]
  ED50: 1.4 mg/kg
[24]
  Ki: 3.98 nM

## CCOc1cc2c(cc1C(F)(F)F)N(C(=O)Nc1cccnc1)CC2
[1]
  Ki: 1580 nM
[2]
  Ki: 6.31 nM
Rattus norvegicus [25]
  Change: 5%
Rattus norvegicus [4]
  Change: 31%
Rattus norvegicus [6]
  Change: 33%
Rattus norvegicus [8]
  Change: 24%
Rattus norvegicus [9]
  Change: 31%
Rattus norvegicus [10]
  Change: 3%
Rattus norvegicus [11]
  Change: 3%
Rattus norvegicus [13]
  Change: 4%
Rattus norvegicus [15]
  Change: 1%
Rattus norvegicus [21]
  Change: 0%
Rattus norvegicus [16]
  ED50: 1 mg/kg

## COc1cc2c(cc1Br)N(C(=O)Nc1cccnc1)CC2
[1]
  Ki: 1580 nM
[2]
  Ki: 12.6 nM
Rattus norvegicus [16]
  ED50: 1.8 mg/kg

## CCCSc1cc2c(cc1C(F)(F)F)N(C(=O)Nc1cccnc1)CC2
[1]
  Ki: > 6310 nM
[2]
  Ki: 6.31 nM
[24]
  Ki: 15.8 nM

## CSc1cc2c(cc1Br)N(C(=O)Nc1cccnc1)CC2
[1]
  Ki: 501 nM
[2]
  Ki: 2 nM
Rattus norvegicus [19]
  Change: 0%
Rattus norvegicus [6]
  Change: 24%
Rattus norvegicus [26]
  Change: 38%
Rattus norvegicus [27]
  Change: 53%
Rattus norvegicus [28]
  Change: 29%
Rattus norvegicus [29]
  Change: 28%
Rattus norvegicus [11]
  Change: 0%
Rattus norvegicus [12]
  Change: 3%
Rattus norvegicus [13]
  Change: 2%
Rattus norvegicus [21]
  Change: 4%
Rattus norvegicus [30]
  Change: 6%
Rattus norvegicus [31]
  Change: 5%
Rattus norvegicus [16]
  ED50: 3 mg/kg

## CC(C)c1cc2c(cc1Cl)N(C(=O)Nc1cccnc1)CC2
[1]
  Ki: 2000 nM
[2]
  Ki: 20 nM

## CSc1cc2c(cc1C(F)(F)C(F)(F)F)N(C(=O)Nc1cccnc1)CC2
[1]
  Ki: 2510 nM
[2]
  Ki: 3.98 nM
Rattus norvegicus [16]
  ED50: 5 mg/kg
[24]
  Ki: 31.6 nM

## CCOc1cc2c(cc1Cl)N(C(=O)Nc1cccnc1)CC2
[1]
  Ki: 3980 nM
[2]
  Ki: 25.1 nM
Rattus norvegicus [16]
  ED50: 3.4 mg/kg

## CN1C(=O)CN=C(c2ccccc2)c2cc(Cl)ccc21 [DIAZEPAM]
Rattus norvegicus [32]
  Change: 70%
Rattus norvegicus [21]
  Change: -19%

Reference: ChEMBL document CHEMBL1131637, “Novel and selective 5-HT2C/2B receptor antagonists as potential anxiolytic agents: synthesis, quantitative structure-activity relationships, and molecular modeling of substituted 1-(3-pyridylcarbamoyl)indolines” (J Med Chem, 1998)
